What was measured:
Assay type in all cases: functional, cell-based
[1] = system: MDA-MB-468; assay: Antiproliferative activity against human MDA-MB-468 cells after 72 hrs by MTT assay; conditions: MDA-MB-468, 72 h
Method in brief: (§1)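 Six human breast carcinoma lines of differing molecular and phenotypic character were each exposed to a range of concentrations for 72 h. Proliferation was read by MTT. Results are given as mean percent viability, with IC₅₀ ± SEM calculated per cell line.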

[2] = system: MCF7; assay: Antiproliferative activity against human MCF7 cells after 72 hrs by MTT assay; conditions: MCF7, 72 h; method in brief: as §1
[3] = system: SK-BR-3; assay: Antiproliferative activity against human SKBR3 cells after 72 hrs by MTT assay; conditions: SK-BR-3, 72 h; method in brief: as §1
[4] = system: MDA-MB-231; assay: Antiproliferative activity against human MDA-MB-231 cells after 72 hrs by MTT assay; conditions: MDA-MB-231, 72 h
Method in brief: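 MDA-MB-231 triple-negative breast cancer cells were exposed to a range of concentrations for 72 h. Proliferation was read by MTT. Results are given as mean percent viability versus concentration, with IC₅₀ ± SEM calculated from the curve.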

[5] = system: BT-474; assay: Antiproliferative activity against human BT474 cells after 72 hrs by MTT assay; conditions: BT-474, 72 h; method in brief: as §1
[6] = system: T47D; assay: Antiproliferative activity against human T47D cells after 72 hrs by MTT assay; method in brief: as §1

SMILES	IC50 [1]	IC50 [2]	IC50 [3]	IC50 [4]	IC50 [5]	IC50 [6]
C[C@@H]1CC[C@@]2(OC1)O[C@H]1C[C@H]3[C@@H]4CC[C@H]5C[C@@H](OC(=O)c6ccc(F)cc6)CC[C@]5(C)[C@H]4CC(=O)[C@]3(C)[C@H]1[C@@H]2C	33.4 µM	28 µM	36 µM	27 µM	30 µM	29 µM
Cc1ccc(S(=O)(=O)NC(=O)N/N=C2\C[C@H]3[C@@H](CC[C@H]4C[C@@H](O)CC[C@@]43C)[C@@H]3C[C@@H]4O[C@]5(CC[C@@H](C)CO5)[C@@H](C)[C@@H]4[C@@]23C)cc1	36.4 µM	29.3 µM	31 µM	28 µM	> 40 µM	> 40 µM
C[C@@H]1CC[C@@]2(OC1)O[C@H]1C[C@H]3[C@@H]4CC[C@H]5C[C@@H](O)CC[C@]5(C)[C@H]4C/C(=N\NC(=S)Nc4ccc5c(c4)OCO5)[C@]3(C)[C@H]1[C@@H]2C	5.9 µM	5.3 µM	6.2 µM	5.5 µM	7.5 µM	7.8 µM
C[C@@H]1CC[C@@]2(OC1)O[C@H]1C[C@H]3[C@@H]4CC[C@H]5C[C@@H](O)CC[C@]5(C)[C@H]4C/C(=N\NC(=S)Nc4ccc(Cl)cc4Cl)[C@]3(C)[C@H]1[C@@H]2C	8 µM	7.9 µM	8.8 µM	7.5 µM	9 µM	9.5 µM
COc1ccccc1C(=O)O[C@H]1CC[C@@]2(C)[C@@H](CC[C@@H]3[C@@H]2CC(=O)[C@]2(C)[C@@H]4[C@H](C[C@@H]32)O[C@]2(CC[C@@H](C)CO2)[C@H]4C)C1	> 40 µM	> 40 µM	> 40 µM	> 40 µM	> 40 µM	> 40 µM
C[C@@H]1CC[C@@]2(OC1)O[C@H]1C[C@H]3[C@@H]4CC[C@H]5C[C@@H](O)CC[C@]5(C)[C@H]4C/C(=N\NC(=O)Nc4cccc(C(F)(F)F)c4)[C@]3(C)[C@H]1[C@@H]2C	15.3 µM	13.8 µM	15.7 µM	14 µM	19.2 µM	20.9 µM
C[C@@H]1CC[C@@]2(OC1)O[C@H]1C[C@H]3[C@@H]4CC[C@H]5C[C@@H](O)CC[C@]5(C)[C@H]4C/C(=N\NC(=O)Nc4ccc(Cl)cc4)[C@]3(C)[C@H]1[C@@H]2C	11.3 µM	9.1 µM	9 µM	8.5 µM	9.8 µM	12 µM
C[C@@H]1CC[C@@]2(OC1)O[C@H]1C[C@H]3[C@@H]4CC[C@H]5C[C@@H](OC(=O)c6ccco6)CC[C@]5(C)[C@H]4CC(=O)[C@]3(C)[C@H]1[C@@H]2C	> 40 µM	> 40 µM	> 40 µM	> 40 µM	> 40 µM	> 40 µM

Results, then the compound that gave them:

IC50 [1]	IC50 [2]	IC50 [3]	IC50 [4]	IC50 [5]	IC50 [6]	SMILES
6.2 µM	5.9 µM	5.7 µM	5.5 µM	6.5 µM	7 µM	C[C@@H]1CC[C@@]2(OC1)O[C@H]1C[C@H]3[C@@H]4CC[C@H]5C[C@@H](O)CC[C@]5(C)[C@H]4C/C(=N\NC(=S)Nc4ccccc4Cl)[C@]3(C)[C@H]1[C@@H]2C
8 µM	7.5 µM	7.9 µM	7.3 µM	10.3 µM	11.5 µM	C[C@@H]1CC[C@@]2(OC1)O[C@H]1C[C@H]3[C@@H]4CC[C@H]5C[C@@H](O)CC[C@]5(C)[C@H]4C/C(=N\NC(=S)Nc4ccc([N+](=O)[O-])cc4)[C@]3(C)[C@H]1[C@@H]2C
6.1 µM	5 µM	5.5 µM	4.3 µM	6.9 µM	9 µM	C[C@@H]1CC[C@@]2(OC1)O[C@H]1C[C@H]3[C@@H]4CC[C@H]5C[C@@H](O)CC[C@]5(C)[C@H]4C/C(=N\NC(=S)Nc4ccccc4[N+](=O)[O-])[C@]3(C)[C@H]1[C@@H]2C
11.2 µM	10.1 µM	11.5 µM	9.5 µM	10.9 µM	14.2 µM	COc1ccc(NC(=S)N/N=C2\C[C@H]3[C@@H](CC[C@H]4C[C@@H](O)CC[C@@]43C)[C@@H]3C[C@@H]4O[C@]5(CC[C@@H](C)CO5)[C@@H](C)[C@@H]4[C@@]23C)cc1
4 µM	3.7 µM	3.8 µM	3.1 µM	4.5 µM	6.1 µM	Cc1ccc(NC(=S)N/N=C2\C[C@H]3[C@@H](CC[C@H]4C[C@@H](O)CC[C@@]43C)[C@@H]3C[C@@H]4O[C@]5(CC[C@@H](C)CO5)[C@@H](C)[C@@H]4[C@@]23C)cc1
2.7 µM	2.2 µM	2.1 µM	2.1 µM	3.1 µM	2.4 µM	C[C@@H]1CC[C@@]2(OC1)O[C@H]1C[C@H]3[C@@H]4CC[C@H]5C[C@@H](O)CC[C@]5(C)[C@H]4C/C(=N\NC(=S)Nc4ccccc4C(F)(F)F)[C@]3(C)[C@H]1[C@@H]2C
7.3 µM	6.4 µM	9 µM	6 µM	6.9 µM	10.4 µM	C[C@@H]1CC[C@@]2(OC1)O[C@H]1C[C@H]3[C@@H]4CC[C@H]5C[C@@H](O)CC[C@]5(C)[C@H]4C/C(=N\NC(=S)Nc4c(Cl)cccc4Cl)[C@]3(C)[C@H]1[C@@H]2C
3.9 µM	3.7 µM	4 µM	3.2 µM	4.4 µM	3.8 µM	C[C@@H]1CC[C@@]2(OC1)O[C@H]1C[C@H]3[C@@H]4CC[C@H]5C[C@@H](O)CC[C@]5(C)[C@H]4C/C(=N\NC(=S)Nc4ccc(C(F)(F)F)cc4)[C@]3(C)[C@H]1[C@@H]2C
5.8 µM	5 µM	4.7 µM	3.8 µM	8.3 µM	8.8 µM	CCc1ccccc1NC(=S)N/N=C1\C[C@H]2[C@@H](CC[C@H]3C[C@@H](O)CC[C@@]32C)[C@@H]2C[C@@H]3O[C@]4(CC[C@@H](C)CO4)[C@@H](C)[C@@H]3[C@@]12C
3.8 µM	3 µM	4.2 µM	2.7 µM	3.7 µM	5.2 µM	Cc1ccc(NC(=S)N/N=C2\C[C@H]3[C@@H](CC[C@H]4C[C@@H](O)CC[C@@]43C)[C@@H]3C[C@@H]4O[C@]5(CC[C@@H](C)CO5)[C@@H](C)[C@@H]4[C@@]23C)c(C)c1
8.4 µM	8 µM	9.1 µM	7.8 µM	9.3 µM	10.3 µM	C[C@@H]1CC[C@@]2(OC1)O[C@H]1C[C@H]3[C@@H]4CC[C@H]5C[C@@H](O)CC[C@]5(C)[C@H]4C/C(=N\NC(=S)Nc4ccccc4)[C@]3(C)[C@H]1[C@@H]2C

Reference: ChEMBL document CHEMBL4177624, “Rationally designed hecogenin thiosemicarbazone analogs as novel MEK inhibitors for the control of breast malignancies” (Bioorg Med Chem, 2017)
